Assay [1] relates to MDA-MB-468. Put plainly: Antiproliferative activity against human MDA-MB-468 cells assessed as cell viability incubated for 96 hrs by MTT assay. In kind it is functional, cell-based. The conditions noted are these: MDA-MB-468, 96 h. Put shortly:
(§1)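 Adherent cells (2000/well) attached overnight, then exposed to compounds at 0.14–100 µM for 96 h in DMEM with 10% FBS. MTT at 0.5 mg/mL for 4 h in the dark, formazan dissolved in DMSO, absorbance at 570 nm. Compounds were freshly prepared in DMSO, with DMSO below 1%.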

The subject of assay [2] is MCF7. The assay is described as follows: Antiproliferative activity against human MCF7 cells assessed as cell viability incubated for 96 hrs by MTT assay. It counts as functional, cell-based. The conditions noted are these: MCF7, 96 h. The procedure, abridged:
as §1

The test system of assay [3] is MDA-MB-231. The assay is described as follows: Antiproliferative activity against human MDA-MB-231 cells assessed as cell viability incubated for 96 hrs by MTT assay. In kind it is functional, cell-based. The conditions noted are these: MDA-MB-231, 96 h. The procedure, abridged: as §1
A short description of assay [4]: Antiproliferative activity against human P493-6 cells expressing MYC assessed as inhibition of cell proliferation incubated for 96 hrs by cell titer glo assay. The conditions noted are these: P493-6, 96 h. In kind it is functional, cell-based. Put shortly:
(§2)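 P493-6 cells (3000/well, RPMI) were seeded overnight at 37 °C, then given compounds at final 0.14–100 µM for 96 h. MYC-off cells were pretreated with 0.1 µg/mL tetracycline for 72 h. Read-out was CellTiter-Glo luminescence after equilibration to room temperature. IC50 was determined in high-MYC and MYC-off cells.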

The nature of assay [5]: Antiproliferative activity against tetracycline-treated human P493-6 cells expressing MYC assessed as inhibition of cell proliferation incubated for 96 hrs by cell titer glo assay. As to conditions: P493-6, 96 h. In kind it is functional, cell-based. Put shortly:
as §2

Assay [6] is described as follows: Selectivity index, ratio of IC50 for antiproliferative activity against tetracycline-treated human P493-6 cells expressing MYC assessed as inhibition of cell proliferation to IC50 for antiproliferative activity against human P493-6 cells expressing MYC assessed as inhibition of cell proliferation. It counts as functional. The procedure, abridged:
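MYC-off P493-6 cells obtained by 72 h pretreatment with 0.1 µg/mL tetracycline and compared with untreated MYC-high cells. Cells seeded at 3000 per 100 uL, held overnight at 37 °C, then treated at 0.14–100 uM final for 96 h. Viability read by CellTiter-Glo luminescence. IC50 values determined in both states and compared as a selectivity index.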

Assay [7] concerns the target T1, c-Myc/c-Max (Homo sapiens) (UniProt P01106+P61244). Put plainly: Disruption of MYC-MAX interaction in human MDA-MB-468 cells assessed as reduction in myc level at 25 uM. In kind it is cell-based.
The subject of assay [8] is P493-6. The assay is described as follows: Antiproliferative activity against human P493-6 cells expressing MYC assessed as inhibition of cell proliferation at 25 uM incubated for 96 hrs by cell titer glo assay. It counts as functional, cell-based. The procedure, abridged: (§3)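 P493-6 cells, either untreated (high MYC) or MYC-off after 0.1 µg/mL tetracycline for 72 h, were exposed to 25 µM for 96 h. Read-out was % survival by CellTiter-Glo luminescence. Mean ± SD, n = 6, unpaired t-test.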

Assay [9] deals with T1, c-Myc/c-Max (Homo sapiens). The assay is described as follows: Disruption of MYC-MAX interaction in human P493-6 cells assessed as reduction in myc level at 25 uM. In kind it is cell-based.
For assay [10], the system named is P493-6. Put plainly: Antiproliferative activity against tetracycline-treated human P493-6 cells expressing MYC assessed as inhibition of cell proliferation at 25 uM incubated for 96 hrs by cell titer glo assay. In kind it is functional, cell-based. The procedure, abridged: as §3
A short description of assay [11]: Induction of apoptosis in human P493-6 cells assessed as early apoptotic cells at 25 uM incubated for 24 hrs by Annexin V/PI staining based flow cytometry analysis (reference value: 2.52 %). In kind it is functional.
A short description of assay [12]: Induction of apoptosis in human P493-6 cells assessed as necrotic cells at 25 uM incubated for 24 hrs by Annexin V/PI staining based flow cytometry analysis (reference value: 0.11 %). It counts as functional.
The nature of assay [13]: Induction of apoptosis in human P493-6 cells assessed as late apoptotic cells at 25 uM incubated for 24 hrs by Annexin V/PI staining based flow cytometry analysis (reference value: 6.52 %). It counts as functional.
The nature of assay [14]: Induction of apoptosis in human P493-6 cells assessed as viable cells at 25 uM incubated for 24 hrs by Annexin V/PI staining based flow cytometry analysis (reference value: 90.8%). It counts as functional. As to conditions: read-out: Activity.

Calls of active or inactive are those of the source. No cut-off for these calls is given here.

T1 sequence (P01106 whole entry): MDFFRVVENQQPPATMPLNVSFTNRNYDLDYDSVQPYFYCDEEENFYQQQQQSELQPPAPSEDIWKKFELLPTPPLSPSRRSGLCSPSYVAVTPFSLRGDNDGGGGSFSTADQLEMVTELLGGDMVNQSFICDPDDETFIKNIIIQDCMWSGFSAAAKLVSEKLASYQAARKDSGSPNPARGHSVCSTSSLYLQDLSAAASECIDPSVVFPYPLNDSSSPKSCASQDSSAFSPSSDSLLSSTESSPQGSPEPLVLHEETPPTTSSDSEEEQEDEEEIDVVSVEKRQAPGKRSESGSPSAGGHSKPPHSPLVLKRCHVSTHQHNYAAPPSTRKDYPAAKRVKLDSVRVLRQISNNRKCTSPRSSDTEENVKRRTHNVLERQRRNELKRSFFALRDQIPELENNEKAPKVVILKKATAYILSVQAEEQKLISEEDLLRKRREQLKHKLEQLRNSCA
T1 sequence (P61244 2-160 partner limits assumed): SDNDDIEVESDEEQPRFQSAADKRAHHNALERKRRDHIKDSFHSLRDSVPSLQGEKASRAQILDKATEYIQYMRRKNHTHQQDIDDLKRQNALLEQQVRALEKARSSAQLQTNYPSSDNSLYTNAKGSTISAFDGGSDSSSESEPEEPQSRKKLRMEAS

On to `Cc1ccc(-c2nn(-c3ccc(Cl)cc3)c3[nH]c(=O)c(C#N)cc23)cc1`, for which the figures for the IC50 in assay [1], in assay [2] and in assay [3] were 71.6 µM, over 100 µM and 58.9 µM, respectively.

Take `N#Cc1cc2c(-c3ccc(F)cc3)nn(-c3ccc(F)cc3)c2[nH]c1=O`: the IC50 is 79.4 µM in assay [1]; over 100 µM in [4]; 9.3 µM in assay [2]; over 100 µM in [3]; over 100 µM in [5].

In the case of `Cc1ccc(-c2nn(-c3ccccc3)c3[nH]c(=O)c(C#N)cc23)cc1`, the “Ratio IC50” value in [6] was determined as 2.4. In addition, the IC50 worked out at 32.4 µM in assay [1]; 21.1 µM in [4]; 20.4 µM in assay [2]; 34.7 µM in assay [3]; 51.3 µM in assay [5].

As to `N#Cc1cc2c(-c3ccc(Br)cc3)nn(-c3ccccc3)c2[nH]c1=O`, the outcome in [7], in assay [8], in [9] and in [10] was Active. Besides, the “Ratio IC50” value in [6] is given as 2.3. Further, the IC50 in [1] stood at 13.2 µM; in [4], 15.6 µM; in assay [2], 12.2 µM; in assay [3], 5.5 µM; in [5], 35.9 µM.

`COc1ccc(-c2nn(-c3ccccc3)c3[nH]c(=O)c(C#N)cc23)cc1`: the “Ratio IC50” value in assay [6] is on record as over 4. Moreover, the IC50 in [1] was 33.1 µM; in [4], 20.9 µM; in [2], 16.6 µM; in assay [3], 38 µM; in assay [5], over 100 µM.

`COc1ccc(-n2nc(-c3ccc(C)cc3)c3cc(C#N)c(=O)[nH]c32)cc1`: the “Ratio IC50” value in assay [6] is 1.5. Also, the IC50 in [1] came out at 7.9 µM; in assay [4] it was 51.2 µM; in [2], 9.3 µM; in [3] it was 9.8 µM; in [5] it was 75.9 µM.

On to `CCc1ccc(/C=C2/SC(=S)NC2=O)cc1`, for which the “Ratio IC50” value in assay [6] is given as 1.7. Besides, the Activity came out at 2.54% in assay [11], 0.062% in assay [12] and 8.06% in assay [13]. Also, the IC50 came to 39.8 µM in assay [1], 35.1 µM in assay [4], 44.7 µM in assay [3] and 59.5 µM in assay [5]. For the same compound, in assay [14], the viability at 25 µM was 89.3%.

(Values after ChEMBL document CHEMBL6115033, “Discovery of a Pyrazolopyridinone-Based MYC Inhibitor That Selectively Engages Intracellular c-MYC and Disrupts MYC-MAX Heterodimerization” (J Med Chem, 2025).)
